The source of these data is ChEMBL document CHEMBL3580647, “Discovery of potent indenoisoquinoline topoisomerase I poisons lacking the 3-nitro toxicophore” (J Med Chem, 2015).

Activity calls are given as the source filed them. No cut-off for these calls is given here.

In assay [1] the target is T1, DNA topoisomerase 1 (Homo sapiens) (UniProt P11387).
T1 sequence (whole entry): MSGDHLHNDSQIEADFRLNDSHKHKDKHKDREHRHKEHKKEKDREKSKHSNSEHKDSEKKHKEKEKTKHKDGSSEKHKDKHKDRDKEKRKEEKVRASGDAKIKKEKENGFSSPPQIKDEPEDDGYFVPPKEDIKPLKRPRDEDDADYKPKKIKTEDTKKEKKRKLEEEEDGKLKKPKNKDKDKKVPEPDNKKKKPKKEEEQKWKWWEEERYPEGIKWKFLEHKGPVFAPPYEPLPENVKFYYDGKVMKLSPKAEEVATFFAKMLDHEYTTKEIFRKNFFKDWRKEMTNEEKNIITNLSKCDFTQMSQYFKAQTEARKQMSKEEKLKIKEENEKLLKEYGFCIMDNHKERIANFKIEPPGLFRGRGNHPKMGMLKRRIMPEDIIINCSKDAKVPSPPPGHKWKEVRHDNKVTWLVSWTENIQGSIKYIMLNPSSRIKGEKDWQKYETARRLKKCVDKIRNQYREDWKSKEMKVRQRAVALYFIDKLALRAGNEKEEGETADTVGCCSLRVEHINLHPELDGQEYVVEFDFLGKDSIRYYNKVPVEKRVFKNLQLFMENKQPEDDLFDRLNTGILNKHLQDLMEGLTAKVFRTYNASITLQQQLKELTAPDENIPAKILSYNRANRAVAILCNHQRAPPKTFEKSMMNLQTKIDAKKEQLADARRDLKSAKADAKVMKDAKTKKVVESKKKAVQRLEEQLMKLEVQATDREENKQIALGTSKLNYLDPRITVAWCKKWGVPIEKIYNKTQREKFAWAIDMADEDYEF
The assay is described as follows: Inhibition of recombinant topoisomerase 1 (unknown origin) assessed as DNA cleavage using 3'-[32P]-labeled 117-bp DNA oligonucleotide at 0.1 uM by PAGE assay. A digest of the protocol: (§1)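 Approx. 2 nM 3′-[³²P]-labeled double-stranded DNA incubated with recombinant Top1 and compound at 0.1, 1, 10 or 100 μM for 20 min at 25 °C. Stopped with 0.5% SDS and run on a denaturing gel. […] Run twice.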

The target in assay [2] is T1, DNA topoisomerase 1 (Homo sapiens). The assay is described as follows: Inhibition of recombinant topoisomerase 1 (unknown origin) assessed as DNA cleavage using 3'-[32P]-labeled 117-bp DNA oligonucleotide at 1 uM by PAGE assay. The arrangement: Activity: scale not given: the % may be the effect or the level left. A digest of the protocol: as §1
Assay [3] has the same target. The assay is described as follows: Inhibition of recombinant topoisomerase 1 (unknown origin) assessed as DNA cleavage using 3'-[32P]-labeled 117-bp DNA oligonucleotide at 10 uM by PAGE assay. The essentials:
as §1

For assay [4] the target is unchanged. The assay is described as follows: Inhibition of recombinant topoisomerase 1 (unknown origin) assessed as DNA cleavage using 3'-[32P]-labeled 117-bp DNA oligonucleotide at 100 uM by PAGE assay. A digest of the protocol:
as §1

Assay [5] can be described thus: (§2) Growth inhibition of human NCI60 cells assessed as cell growth at 10 uM. Format: functional. As to conditions: read-out: Activity. The essentials:
(§3)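 NCI-60 single-dose screen at 10 μM across ~60 human cancer cell lines. Reported as growth percent relative to vehicle-treated control, averaged over all lines tested as a mean growth percent.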

The subject of a further assay is HOP-62. Description: Growth inhibition of human HOP62 cells by five-dose growth inhibition assay. Format: functional.
The test system of another assay is HCT-116. The assay is described as follows: Growth inhibition of human HCT116 cells by five-dose growth inhibition assay. The assay is classed as functional.
A short description of assay [6]: Growth inhibition of human SF539 cells by five-dose growth inhibition assay. The assay is classed as functional. As to conditions: SF-539.
In a further assay the test system is UACC-62. The assay is described as follows: Growth inhibition of human UACC62 cells by five-dose growth inhibition assay. Format: functional.
The subject of a further assay is OVCAR-3. Description: Growth inhibition of human OVCAR3 cells by five-dose growth inhibition assay. The assay is classed as functional.
The next assay has as its system SN12C. Description: Growth inhibition of human SN12C cells by five-dose growth inhibition assay. Format: functional.
A further assay has as its system DU-145. Description: Growth inhibition of human DU145 cells by five-dose growth inhibition assay. The assay is classed as functional.
A further assay deals with MCF7. Description: Growth inhibition of human MCF7 cells by five-dose growth inhibition assay. The assay is classed as functional.
For another assay, the system named is NCI60. The description is as §2. The assay is classed as functional. The essentials: as §3
The target in assay [7] is Tyrosyl-DNA phosphodiesterase 1 (Homo sapiens, UniProt Q9NUW8). Description: Inhibition of recombinant TPD1 (unknown origin) activity using 3'-phosphotyrosine-containing 5'-[32P]-labeled single-stranded DNA oligonucleotide by PAGE assay.
Chain of Tyrosyl-DNA phosphodiesterase 1 (Q9NUW8 whole entry): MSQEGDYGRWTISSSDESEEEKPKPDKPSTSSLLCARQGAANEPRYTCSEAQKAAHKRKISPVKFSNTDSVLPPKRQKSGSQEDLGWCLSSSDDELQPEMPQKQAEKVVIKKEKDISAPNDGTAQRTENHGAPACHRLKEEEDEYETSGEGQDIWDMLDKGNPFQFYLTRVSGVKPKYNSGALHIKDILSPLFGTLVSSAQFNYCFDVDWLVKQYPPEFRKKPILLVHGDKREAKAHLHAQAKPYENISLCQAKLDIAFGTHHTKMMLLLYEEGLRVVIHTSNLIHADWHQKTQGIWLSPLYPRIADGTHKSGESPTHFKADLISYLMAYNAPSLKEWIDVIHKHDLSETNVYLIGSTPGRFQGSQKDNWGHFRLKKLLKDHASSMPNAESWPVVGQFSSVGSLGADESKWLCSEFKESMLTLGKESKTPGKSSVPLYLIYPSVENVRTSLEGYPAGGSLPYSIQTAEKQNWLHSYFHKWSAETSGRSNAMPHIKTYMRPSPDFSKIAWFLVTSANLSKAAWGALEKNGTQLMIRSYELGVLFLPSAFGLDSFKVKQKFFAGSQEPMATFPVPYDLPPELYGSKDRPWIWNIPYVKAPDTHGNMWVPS
The target of assay [8] is T2, Tyrosyl-DNA phosphodiesterase 2 (Homo sapiens, UniProt O95551).
T2 sequence (O95551 whole entry): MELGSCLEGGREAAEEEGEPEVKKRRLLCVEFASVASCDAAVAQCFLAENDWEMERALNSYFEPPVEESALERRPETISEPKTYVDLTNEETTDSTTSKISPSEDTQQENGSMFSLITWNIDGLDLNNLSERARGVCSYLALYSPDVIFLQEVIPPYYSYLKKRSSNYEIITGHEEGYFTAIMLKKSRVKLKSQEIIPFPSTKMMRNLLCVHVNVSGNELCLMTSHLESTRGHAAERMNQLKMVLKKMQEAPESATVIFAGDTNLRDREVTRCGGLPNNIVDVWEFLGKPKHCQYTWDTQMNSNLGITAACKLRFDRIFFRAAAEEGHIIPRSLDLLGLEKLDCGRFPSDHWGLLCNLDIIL
Description: Inhibition of human recombinant TPD2 activity using 5'phosphotyrosine-containing 19-mer single-stranded oligonucleotide DNA substrate by PAGE assay.

With `O=C1c2ccccc2-c2c1c1ccc(Cl)cc1c(=O)n2CCCN1CCOCC1`, the inhibition result in assay [1], in [2], in assay [3] and in assay [4] was “Active” in each case. The Activity in assay [2] came to 50%. The growth at 10 µM in assay [5] came to 44.7%. Moreover, the GI50 in the assay with HOP-62 is 2140 nM; in the assay on HCT-116, 1620 nM; in [6], 2400 nM; with UACC-62, 3310 nM; with OVCAR-3, 6030 nM; with SN12C, 5010 nM. Further, the GI50 came out at 4070 nM with DU-145 and 372 nM with MCF7.
Consider `O=C1c2ccccc2-c2c1c1ccc(I)cc1c(=O)n2CCCN1CCOCC1`, for which the inhibition result in assay [1], in [2], in assay [3] and in [4] was “Active” each time. For the same compound, the Activity in [2] turned out to be 20%. Further, the growth at 10 µM in assay [5] was 96%.
As to `COC(=O)c1ccc2c3c(n(C[C@H](O)CO)c(=O)c2c1)-c1ccccc1C3=O`, the Activity in assay [2] was 20%. Further, in the assay with NCI60, the outcome was inactive.
Consider `O=C1c2ccccc2-c2c1c1ccc(I)cc1c(=O)n2C[C@H](O)CO`, for which the Activity in [2] worked out at 50%. Besides, the IC50 in assay [7] and in assay [8] was more than 111000 nM each time. Also, the growth at 10 µM in assay [5] is 39.7%. Further, the GI50 amounted to 631 nM with HCT-116; 3020 nM in [6]; 2140 nM in the assay with UACC-62; 5270 nM in the assay on OVCAR-3; 4270 nM in the assay with SN12C; 331 nM in the assay with MCF7.
Take `O=C1c2ccccc2-c2c1c1ccc(F)cc1c(=O)n2CCCn1ccnc1`: the inhibition entry in [1], in assay [2], in assay [3] and in assay [4] was “Active” throughout. The Activity in [2] came out at 75%. Besides, the growth at 10 µM in assay [5] is -8.15%. In addition, the GI50 in the assay on HOP-62 stood at 490 nM; in the assay with HCT-116 it was 309 nM; in [6], 417 nM; with UACC-62 it was 245 nM; in the assay with OVCAR-3, 1290 nM; in the assay with SN12C, 437 nM. The GI50 worked out at 575 nM in the assay on DU-145 and 135 nM with MCF7.
For `O=C1c2ccccc2-c2c1c1ccc(F)cc1c(=O)n2CCCN1CCOCC1`, the inhibition entry in assay [1], in assay [2], in assay [3] and in assay [4] was “Active” each time. For the same compound, the Activity in [2] is 75%. Further, the growth at 10 µM in assay [5] amounted to 30.3%. Besides, the GI50 worked out at 2090 nM with HOP-62; 1290 nM with HCT-116; 2950 nM in [6]; 1380 nM in the assay on UACC-62; 4270 nM with OVCAR-3; 2340 nM with SN12C. The GI50 with MCF7 turned out to be 347 nM.
Consider `O=C1c2ccccc2-c2c1c1ccc(Br)cc1c(=O)n2CCCn1ccnc1`, for which the Activity in [2] worked out at 50%. For the same compound, the growth at 10 µM in assay [5] was 27.3%. Moreover, the 50% growth inhibitory concentration (GI50) is 513 nM in the assay with HOP-62; 251 nM in the assay on HCT-116; 676 nM in assay [6]; 427 nM with UACC-62; 3310 nM in the assay with OVCAR-3; 468 nM in the assay on SN12C. For the same compound, the GI50 turned out to be 676 nM in the assay with DU-145 and 191 nM in the assay with MCF7.
Consider `O=C1c2ccccc2-c2c1c1ccc(I)cc1c(=O)n2CCCn1ccnc1`, for which, in assay [2], the Activity is 50%. The growth at 10 µM in assay [5] turned out to be 43.5%. Also, the GI50 stood at 437 nM in the assay with HOP-62; 200 nM in the assay on HCT-116; 550 nM in [6]; 2290 nM in the assay with UACC-62; 3890 nM in the assay with OVCAR-3; 708 nM in the assay on SN12C. Besides, the GI50 in the assay with DU-145 amounted to 603 nM; in the assay with MCF7, 74 nM.
Take `N#Cc1ccc2c3c(n(CCCn4ccnc4)c(=O)c2c1)-c1ccccc1C3=O`: the Activity in assay [2] was found to be 50%. In addition, in [5], the growth at 10 µM is 41.1%. The GI50 in the assay with HOP-62 was determined as 537 nM; with HCT-116, 112 nM; in assay [6] it was 501 nM; with UACC-62, 407 nM; with OVCAR-3, 4680 nM; in the assay on SN12C it was 575 nM. The figures for the GI50 in the assay with DU-145 and in the assay with MCF7 were 562 nM and 33 nM, respectively.
As for `COC(=O)c1ccc2c3c(n(CCCn4ccnc4)c(=O)c2c1)-c1ccccc1C3=O`, in assay [2], the Activity is 50%. For the same compound, the growth at 10 µM in assay [5] worked out at 62.1%. In addition, the GI50 in the assay on HOP-62 stood at 589 nM; with HCT-116, 398 nM; in assay [6], 490 nM; in the assay with UACC-62, 100000 nM; in the assay on OVCAR-3 it was 100000 nM; with SN12C it was 525 nM. The GI50 in the assay with DU-145 stood at 692 nM; in the assay with MCF7, 316 nM.
As for `O=C1c2ccccc2-c2c1c1ccc(Cl)cc1c(=O)n2C[C@H](O)CO`, the Activity in assay [2] is 50%. Also, the growth at 10 µM in assay [5] stood at 14.5%. Further, the GI50 with HOP-62 was determined as 692 nM; in the assay on HCT-116, 437 nM; in [6], 417 nM; with UACC-62, 398 nM; with OVCAR-3 it was 2240 nM; in the assay with SN12C, 977 nM. In addition, the GI50 came out at 2090 nM in the assay on DU-145 and 257 nM with MCF7.
Regarding `O=C1c2ccccc2-c2c1c1ccncc1c(=O)n2CCCN1CCOCC1`, the Activity in [2] came out at 50%. Besides, the result with NCI60 was inactive.
As to `O=C1c2ccccc2-c2c1c1ccc(Cl)cc1c(=O)n2CCCn1ccnc1`, the inhibition result in assay [1], in [2], in assay [3] and in [4] was “Active” in each case. For the same compound, in assay [2], the Activity stood at 75%. Moreover, the growth at 10 µM in assay [5] was 0.06%. For the same compound, the GI50 was found to be 204 nM in assay [6], 74 nM with UACC-62, 110 nM in the assay on SN12C and 31 nM in the assay on MCF7.
